Results on 18 compounds are retold here after ChEMBL document CHEMBL4706580, “4-Amino-1,2,4-triazole-3-thione-derived Schiff bases as metallo-β-lactamase inhibitors” (Eur J Med Chem, 2020).

For orientation: inhibition means the drop in the measured response relative to a control, in per cent. The Ki is a dissociation constant, usually derived from enzyme kinetics or from competition with a known ligand.

Calls of active or inactive are those of the source. No cut-off for these calls is given here.

Test [1] in a line: Inhibition of beta-lactamase L1 (unknown origin) expressed in Escherichia coli BL21(DE3) using nitrocefin as substrate by measuring substrate hydrolysis at 100 uM preincubated for 30 mins by spectrophotometric analysis. The essentials: (§1)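 Enzyme 0.2–0.8 nM in 25 mM HEPES pH 7.5 with 50 μM ZnCl2 final, pre-incubated 30 min at 21 °C with inhibitor (100 μM screen). Nitrocefin 100 μM final, read at 482 nm, 30 °C. Residual activity vs three uninhibited samples; Ki (1–100 μM inhibitor) from Hanes linearization, competitive model. Triplicate.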

Test [2] can be described thus: Inhibition of beta-lactamase IMP-1 (unknown origin) expressed in Escherichia coli BL21(DE3) using imipenem as substrate by measuring substrate hydrolysis at 100 uM by spectrophotometric analysis. The gist of the method:
(§2)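 Purified enzyme (overproduced in E. coli BL21(DE3), pET-9a; ion-exchange and gel filtration), 1-70 nM final. Reporter substrate 150 μM imipenem, read at 300 nm, 30 °C, 50 mM HEPES pH 7.5. Single-point screen at 100 or 200 μM; Ki from v0/vi vs [I] (0.5–1,000 μM final) assuming competitive inhibition, or Dixon plot. Triplicate.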

Test [3] in a line: Inhibition of beta-lactamase IMP-1 (unknown origin) expressed in Escherichia coli BL21(DE3) using imipenem as substrate by measuring substrate hydrolysis at 200 uM by spectrophotometric analysis. The gist of the method:
as §2

Test [4] can be described thus: Inhibition of beta-lactamase NDM1 (unknown origin) expressed in Escherichia coli BL21(DE3) using cefotaxime/nitrocefin as substrate by measuring substrate hydrolysis at 200 uM by spectrophotometric analysis.
Test [5] can be described thus: Inhibition of beta-lactamase VIM4 (unknown origin) expressed in Escherichia coli BL21(DE3) using imipenem as substrate by measuring substrate hydrolysis at 100 uM by spectrophotometric analysis. The gist of the method:
as §2

Test [6] can be described thus: Inhibition of beta-lactamase L1 (unknown origin) expressed in Escherichia coli BL21(DE3) using nitrocefin as substrate by measuring substrate hydrolysis at 200 uM preincubated for 30 mins by spectrophotometric analysis.
Test [7] can be described thus: Inhibition of beta-lactamase VIM2 (unknown origin) expressed in Escherichia coli BL21(DE3) using imipenem as substrate by measuring substrate hydrolysis at 100 uM by spectrophotometric analysis. The gist of the method: as §2
Test [8] can be described thus: Inhibition of beta-lactamase NDM1 (unknown origin) expressed in Escherichia coli BL21(DE3) using cefotaxime/nitrocefin as substrate by measuring substrate hydrolysis at 100 uM by spectrophotometric analysis.
Test [9] in a line: Inhibition of beta-lactamase VIM2 (unknown origin) expressed in Escherichia coli BL21(DE3) using imipenem as substrate by measuring substrate hydrolysis at 200 uM by spectrophotometric analysis. The essentials: as §2
Test [10] in a line: Inhibition of beta-lactamase VIM4 (unknown origin) expressed in Escherichia coli BL21(DE3) using imipenem as substrate by measuring substrate hydrolysis by spectrophotometric analysis. The gist of the method:
as §2

Test [11] can be described thus: Inhibition of beta-lactamase CphA (unknown origin) expressed in Escherichia coli BL21(DE3) using imipenem as substrate by measuring substrate hydrolysis at 100 uM by spectrophotometric analysis. The gist of the method: (§3)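 Enzyme 0.2–0.8 nM in 15 mM cacodylate pH 6.5, no added zinc, pre-incubated 30 min at 21 °C with inhibitor (100 μM screen). Imipenem substrate added from 10 mM stock; hydrolysis at 300 nm, 30 °C. Residual activity vs three uninhibited samples; Ki (1–100 μM inhibitor) by Hanes linearization, competitive model. Triplicate.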

A short description of test [12]: Inhibition of beta-lactamase L1 (unknown origin) expressed in Escherichia coli BL21(DE3) using nitrocefin as substrate by measuring substrate hydrolysis preincubated for 30 mins by spectrophotometric analysis. The essentials: as §1
Test [13] is described as follows: Inhibition of beta-lactamase CphA (unknown origin) expressed in Escherichia coli BL21(DE3) using imipenem as substrate by measuring substrate hydrolysis by spectrophotometric analysis. The gist of the method:
as §3

Test [14] is described as follows: Inhibition of beta-lactamase VIM2 (unknown origin) expressed in Escherichia coli BL21(DE3) using imipenem as substrate by measuring substrate hydrolysis by spectrophotometric analysis. The essentials: as §2
The nature of test [15]: Inhibition of beta-lactamase NDM1 (unknown origin) expressed in Escherichia coli BL21(DE3) using cefotaxime/nitrocefin as substrate by measuring substrate hydrolysis by spectrophotometric analysis. The gist of the method:
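His-tagged enzyme from E. coli BL21(DE3) pET-15b, affinity-purified, 1-70 nM final. Reporter substrate 120 μM cefotaxime (260 nm) or 100 μM nitrocefin (482 nm), 30 °C, 50 mM HEPES pH 7.5. Inhibitor 0.5–1,000 μM final; competitive Ki from v0/vi vs [I] slope or Dixon plot. Triplicate.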

As to `Oc1ccc(/C=N/n2c(-c3cc4ccccc4[nH]3)n[nH]c2=S)c(O)c1`, the inhibition entry in test [1], in test [2], in [3], in test [4], in test [6] and in test [7] was “inactive” throughout. Also, the inhibition entry in test [8] and in test [9] was “inactive” each time. Also, the inhibition in [5] was 55%.
For the compound `Oc1ccc(/C=N/n2c(-c3ccc4ccccc4c3)n[nH]c2=S)c(O)c1`, the inhibition result in test [1], in [2], in test [3], in test [4], in [6] and in test [8] was “inactive” throughout. Also, the inhibition in test [5] was 55%.
Consider `O=C(O)c1cccc(-c2cccc(/C=N/n3c(-c4ccc5ccccc5c4)n[nH]c3=S)c2)c1`, for which the values for the inhibition in test [1], in [4] and in test [7] were 45%, 50% and 30%, respectively. Moreover, the inhibition entry in test [2] and in test [3] was “inactive” throughout. Further, the affinity in test [10], expressed as Ki, was 2800 nM.
As to `Oc1ccc(/C=N/n2c(C(c3ccccc3)c3ccccc3)n[nH]c2=S)c(O)c1`, the inhibition entry in [1], in test [2], in test [3], in test [4], in [6] and in test [7] was “inactive” each time. Also, the inhibition result in test [8] and in test [9] was “inactive” each time. Also, the inhibition in test [5] is 50%.
Take `S=c1[nH]nc(-c2ccccc2-c2ccccc2)n1/N=C/c1ccc(OCc2ccccc2)cc1`: the inhibition result in [1], in test [2], in test [3], in test [6], in test [7] and in test [9] was “inactive” in each case. Besides, the inhibition in [8] was 45%.
Regarding `Oc1ccc(/C=N/n2c(Cc3ccc4ccccc4c3)n[nH]c2=S)c(O)c1`, the inhibition result in test [1], in [4], in test [6], in test [7], in test [8] and in test [9] was “inactive” in each case. The inhibition was 64% in test [2] and 30% in test [5].
For the compound `O=C(O)c1ccccc1/C=N/n1c(-c2ccccc2-c2ccccc2)n[nH]c1=S`, the inhibition result in test [1], in test [2], in [3], in test [6], in test [7] and in [9] was “inactive” in each case. Besides, the inhibition came out at 49% in test [5] and 32% in test [8].
Turning to `Oc1ccc(/C=N/n2c(-c3cccc(Cl)c3)n[nH]c2=S)c(O)c1`, the inhibition stood at 30% in test [1], 66% in [2], 50% in [4] and 35% in test [11]. In test [10], this compound returned a Ki of 3000 nM.
With `O=C(O)c1ccccc1/C=N/n1c(-c2cccc(Br)c2)n[nH]c1=S`, the inhibition result in [2], in test [3], in [4] and in [8] was “inactive” each time. Also, the Ki in test [10] stood at 2000 nM; in test [12] it was 3000 nM. Moreover, in test [7], the inhibition was 35%.
Compound `Oc1ccc(/C=N/n2c(-c3cc(O)ccc3O)n[nH]c2=S)c(O)c1` showed an inhibition in test [2] of 50%. Further, the inhibitory constant (Ki) in test [10] was 3000 nM; in [12], 15000 nM; in [13] it was 5 µM. For the same compound, the inhibition result in [4], in test [7], in [8] and in [9] was “inactive” each time.
As to `Cc1ccccc1-c1n[nH]c(=S)n1/N=C/c1ccc(O)cc1`, the inhibition was determined as 43% in test [1], 37% in [2] and 35% in [11]. This compound returned an inhibition constant Ki in test [10] of 1300 nM. Besides, the inhibition result in [4], in test [7], in test [8] and in [9] was “inactive” each time.
On to `Cc1ccccc1-c1n[nH]c(=S)n1/N=C/c1cc(O)ccc1[N+](=O)[O-]`, for which the results for the inhibition in test [2] and in test [5] were 47% and 32%, respectively. The inhibition result in [4], in test [7], in [8] and in [9] was “inactive” in each case. Further, the Ki in [12] came out at 16000 nM; in test [13] it was 9 µM.
As for `O=C(O)c1ccccc1/C=N/n1c(-c2cccc3ccccc23)n[nH]c1=S`, the inhibition constant (Ki) is 14.5 µM in test [14], 1100 nM in test [12] and 76 µM in [15]. The inhibition in [2] was found to be 35%; in test [11], 56%; in [5] it was 53%.
With `Oc1ccc(/C=N/n2c(-c3cccc(-c4ccccc4)c3)n[nH]c2=S)c(O)c1`, the inhibition result in test [1], in test [2], in test [3] and in test [6] was “inactive” each time. For the same compound, the inhibition in test [5] was determined as 65%; in test [7], 45%; in test [8], 65%.
As to `Cc1ccccc1-c1n[nH]c(=S)n1/N=C/c1ccccc1`, the inhibition result in test [1] and in [6] was “inactive” in each case. Besides, the inhibitory constant (Ki) in [14] stood at 20 µM; in test [10], 20000 nM; in [13], 70 µM. The inhibition stood at 34% in test [2] and 32% in [8].
Turning to `O=C(O)c1ccccc1/C=N/n1c(-c2cccc(F)c2)n[nH]c1=S`, the inhibition in [1] came out at 40%; in test [5] it was 51%. The inhibition entry in [2], in test [3], in test [7] and in test [9] was “inactive” throughout.
For `O=C(O)c1ccccc1/C=N/n1c(-c2ccc3ccccc3c2O)n[nH]c1=S`, the inhibition entry in [2], in test [3], in test [7] and in test [9] was “inactive” each time. For the same compound, the inhibitory constant (Ki) in [10] was 2000 nM; in [12], 500 nM. In [4], this compound had an inhibition of 60%.
In the case of `Cc1ccccc1-c1n[nH]c(=S)n1/N=C/c1ccccc1C#N`, the inhibition entry in test [1], in test [6], in [7] and in [9] was “inactive” throughout. Also, the results for the inhibition in test [3] and in test [4] were 50% and 60%, respectively. For the same compound, in test [10], the affinity corresponds to a Ki of 6500 nM.
